Data from ChEMBL document CHEMBL1137092, “Synthesis and evaluation of two 18F-labeled 6-iodo-2-(4'-N,N-dimethylamino)phenylimidazo[1,2-a]pyridine derivatives as prospective radioligands for beta-amyloid in Alzheimer's disease” (J Med Chem, 2004).
“And” between values parts separate entries of the source, which are not always exact repeats. Equal entries are not always repeated. Blank lines part the entries; values can stand above or below the molecule they belong to.

Experiments:
Mus musculus [1] = species: Mus musculus; experiment: Time at maximum activity in mice (Radiolabeled compound); type: ADME, organism-based; conditions: in vivo
Summary of the method: (§1)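 Male ICR mice (2–3 months, 20–30 g) under 1% isoflurane, body temperature held at 36–37 °C. No-carrier-added 18F ligand (400–450 μCi) in 0.9% saline with 0.1% Tween given via tail-vein catheter. Dynamic small-animal PET for 1–2 h. Brain and skull time-activity curves were averaged over four mice and fitted to a double-exponential model; bone uptake was fitted linearly or exponentially.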

[2] = Compound was evaluated for distribution coefficient (logD) measured at pH7.4; type: physicochemical; conditions: octanol/water, pH 7.4
Summary of the method: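 Shake-flask partition: ligand (3–5 mg) in 0.1 M sodium phosphate pH 7.4 (6.0 mL) with n-octanol (1.0 mL). Vortexed 1 min, shaken 1 min, filtered, left 10 min at RT, centrifuged 5000g for 10 min. Value is the ratio of organic-phase to aqueous-phase concentration.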

Mus musculus [3] = species: Mus musculus; experiment: Residual activity in mice at 120 minutes, expressed as [(ID%-kg)/g] (Radiolabeled compound); type: ADME, organism-based; conditions: in vivo, 2 h; summary of the method: as §1
Mus musculus [4] = experiment: Compound was evaluated for rate of bone uptake after administration of radiolabeled in mice (Radiolabeled compound); type: ADME, organism-based, Bone element; conditions: in vivo; summary of the method: as §1
Mus musculus [5] = experiment: Maximum activity (i.v.) after in mice, expressed as [(ID%-kg)/g] (Radiolabeled compound); type: ADME, organism-based; conditions: in vivo, iv; summary of the method: as §1
Mus musculus [6] = species: Mus musculus; experiment: Compound was evaluated for washout rate in mice after radiolabeled ligand injected; type: ADME, organism-based; conditions: in vivo; summary of the method: as §1
[7] = Compound (i.v.) was evaluated for uptake rate constants in brainstem of rhesus monkeys (Radiolabeled compound); type: ADME, tissue-based, Brain; conditions: cercopithecidae, iv
Summary of the method: (§2)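 Rhesus monkey with urinary catheter; ECG, temperature, heart and respiration rates monitored. A 32 min 68Ge transmission scan was taken for attenuation correction. 18F ligand (2.9 mCi) given iv. Dynamic 3D head PET ran 120 min (33 frames, 30 s–5 min). Regional uptake and elimination rate constants were fitted from time-activity curves.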

Mus musculus [8] = experiment: Compound was evaluated for uptake rate constants in vivo in whole blood of normal mice; NA = not active (Radiolabeled compound); type: ADME, organism-based
Summary of the method: (§3)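 Normal mice given 18F ligand iv during PET. Serial blood samples (10–35 μL) were taken and analysed by reverse-phase HPLC for parent, lipophilic and polar radioactive components. Parent, lipophilic and total curves were fitted to single-exponential decay; the polar metabolite curve was fitted double-exponentially to give rate constants.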

[9] = Compound (i.v.) was evaluated for elimination rate constants in jaw bone of rhesus monkeys; NA = not active (Radiolabeled compound); type: ADME, tissue-based, Bone element; conditions: cercopithecidae, iv; summary of the method: as §2
[10] = Compound (i.v.) was evaluated for elimination rate constants in frontal cortex of rhesus monkey (Radiolabeled compound); type: ADME, tissue-based; conditions: cercopithecidae, iv, read-out: Activity (converted); summary of the method: as §2
Mus musculus [11] = experiment: Compound (i.v.) was tested for maximum activity in mice (Radiolabeled compound); type: ADME, organism-based; conditions: in vivo, iv; summary of the method: as §1
Mus musculus [12] = experiment: Compound was evaluated for uptake rate constants in vivo in whole blood of normal mice (Radiolabeled compound); type: ADME, organism-based; summary of the method: as §3
Mus musculus [13] = species: Mus musculus; experiment: Compound was evaluated for washout rate in mice (Radiolabeled compound); type: ADME, organism-based; conditions: in vivo; summary of the method: as §1
[14] = Compound (i.v.) was evaluated for elimination rate constants in cerebellum of rhesus monkeys (Radiolabeled compound); type: ADME, tissue-based; conditions: cercopithecidae, iv; summary of the method: as §2
[15] = Compound (i.v.) was evaluated for uptake rate constants in frontal cortex of rhesus monkey (Radiolabeled compound); type: ADME, tissue-based; conditions: cercopithecidae, iv; summary of the method: as §2
[16] = Compound (i.v.) was evaluated for elimination rate constants in striatum of rhesus monkey (Radiolabeled compound); type: ADME, tissue-based; conditions: cercopithecidae, iv; summary of the method: as §2
Mus musculus [17] = species: Mus musculus; experiment: Compound was evaluated for rate of bone uptake in mice (Radiolabeled compound); type: ADME, organism-based, Bone element; conditions: in vivo; summary of the method: as §1
[18] = Compound (i.v.) was evaluated for elimination rate constants in brainstem of rhesus monkeys (Radiolabeled compound); type: ADME, tissue-based, Brain; conditions: cercopithecidae, iv, read-out: Activity (converted); summary of the method: as §2
[19] = Compound (i.v.) was evaluated for uptake rate constants in striatum of rhesus monkeys (Radiolabeled compound); type: ADME, tissue-based; conditions: cercopithecidae, iv; summary of the method: as §2
[20] = Compound (i.v.) was evaluated for uptake rate constants in jaw bone of rhesus monkey (Radiolabeled compound); type: ADME, tissue-based, Bone element; conditions: cercopithecidae, iv; summary of the method: as §2
[21] = Compound (i.v.) was evaluated for uptake rate constants in cerebellum of rhesus monkeys (Radiolabeled compound); type: ADME, tissue-based; conditions: cercopithecidae, iv; summary of the method: as §2
Mus musculus [22] = experiment: Compound was evaluated for elimination rate constants in vivo in whole blood of normal mice (Radiolabeled compound); type: ADME, organism-based; summary of the method: as §3
Mus musculus [23] = species: Mus musculus; experiment: Maximum activity in mice, expressed as [(ID%-kg)/g] (Radiolabeled compound); type: ADME, organism-based; conditions: in vivo; summary of the method: as §1
Mus musculus [24] = species: Mus musculus; experiment: Compound was evaluated for rate of bone uptake in mice; NA - not active (Radiolabeled compound); type: ADME, organism-based, Bone element; conditions: in vivo

Activity (Mus musculus [1]): 1.83 min | logD [2]: 4.6 | Activity (Mus musculus [3]): 0.0479 | Activity (Mus musculus [4]): 0.00728 min⁻¹ | Activity (Mus musculus [5]): 0.157 | Activity (Mus musculus [6]): 0.127 min⁻¹
Compound: CN(CCCF)c1ccc(-c2cn3cc(I)ccc3n2)cc1

Activity [7]: 1 min⁻¹ | logD [2]: 4.41 | Activity (Mus musculus [3]): 0.111 | Activity (Mus musculus [8]): Not Active | Activity [9]: Not Active | k el [10]: 0.00101 s⁻¹ | Activity (Mus musculus [11]): 0.5 min | Activity (Mus musculus [5]): 0.161 | Activity (Mus musculus [12]): 0.576 min⁻¹ | Activity (Mus musculus [13]): 0.334 min⁻¹ | Activity [14]: 0.0854 min⁻¹ | Activity [15]: 0.859 min⁻¹ | Activity [16]: 0.0859 min⁻¹ | Activity (Mus musculus [17]): 0.0016 min⁻¹ | k el [18]: 0.000813 s⁻¹ | Activity [19]: 0.972 min⁻¹ | Activity [20]: 0.373 min⁻¹ | Activity [21]: 1.09 min⁻¹
Compound: CN(CCF)c1ccc(-c2cn3cc(I)ccc3n2)cc1
Activity (Mus musculus [22]): 1.14 min⁻¹ and 0.722 min⁻¹ and 0.801 min⁻¹

Activity (Mus musculus [1]): 2 min | logD [2]: 3.58 | Activity (Mus musculus [3]): 0.0108 | Activity (Mus musculus [23]): 0.216 | Activity (Mus musculus [13]): 0.122 min⁻¹ | Activity (Mus musculus [24]): Not Active
Compound: CN(C)c1ccc(-c2cn3cc([125I])ccc3n2)cc1
